Assay results reported in ChEMBL document CHEMBL3352339, “Implications of N-capped urea/thiourea and C-capped 3-(1-piperazinyl)-1,2-benzisothiazole with bridging Gly-Val/Phe-Gly-Val-Pro as therapeutic targets” (Eur J Med Chem, 2014).
Values after ≈ are worked out from the molar mass of the structure shown. Starred links: 1 amine or outer side, 2 acyl side, 3 side chain; linkers in the order of their positions; H or OH if unused. Residues, ends and D or L forms follow the SMILES beside them. *: point of attachment. Thiocarbamoyl(N-2-FPh) = Fc1ccccc1NC(=S)*; X1 = c1ccc2c(N3CCN(*)CC3)nsc2c1; NH(4-F-phenyl) = Fc1ccc(N*)cc1; Boc = CC(C)(C)OC(=O)*; CO = O=C([*:1])[*:2]

Columns and labels:
[1] = tested on: Staphylococcus; assay: Antibacterial activity against Coagulase positive Staphylococcus at 50 ug/mL incubated for 24 hrs by agar well diffusion method; type: functional; details: read-out: IZ
Summary of the method: (§1)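 Agar well diffusion against the bacterial isolate, with streptomycin as the reference drug. Read-out is the average diameter (mm) of the growth-inhibition zone around the well.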

[2] = tested on: Xanthomonas oryzae; assay: Antibacterial activity against Xanthomonas oryzae at 50 ug/mL incubated for 24 hrs by agar well diffusion method; type: functional; details: read-out: IZ
[3] = tested on: Escherichia coli; assay: Antibacterial activity against Escherichia coli at 50 ug/mL incubated for 24 hrs by agar well diffusion method; type: functional; details: read-out: IZ; summary of the method: as §1
[4] = tested on: Staphylococcus; assay: Antibacterial activity against Coagulase positive Staphylococcus incubated for 24 hrs by agar microdilution method; type: functional
[5] = tested on: Klebsiella pneumoniae; assay: Antibacterial activity against Klebsiella pneumoniae incubated for 24 hrs by agar microdilution method; type: functional
[6] = tested on: Xanthomonas oryzae; assay: Antibacterial activity against Xanthomonas oryzae incubated for 24 hrs by agar microdilution method; type: functional
[7] = tested on: Escherichia coli; assay: Antibacterial activity against Escherichia coli incubated for 24 hrs by agar microdilution method; type: functional
[8] = tested on: Fusarium verticillioides; assay: Antifungal activity against Fusarium moniliforme incubated for 48 to 72 hrs by agar microdilution method; type: functional
Summary of the method: (§2)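 MIC by microdilution against the fungal strain, limited to compounds showing significant zones in the diffusion assay. Bavistin was used as the reference.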

[9] = tested on: Fusarium oxysporum; assay: Antifungal activity against Fusarium oxysporum at 50 ug/mL incubated for 3 days by agar well diffusion method; type: functional; details: 72 h, read-out: IZ
Summary of the method: (§3)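 Fungal growth inhibition measured by agar well diffusion, with bavistin as the reference. Records the mean inhibition-zone diameter (mm) around each well.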

[10] = tested on: Aspergillus niger; assay: Antifungal activity against Aspergillus niger incubated for 48 to 72 hrs by agar microdilution method; type: functional; summary of the method: as §2
[11] = tested on: Aspergillus flavus; assay: Antifungal activity against Aspergillus flavus at 50 ug/mL incubated for 3 days by agar well diffusion method; type: functional; details: 72 h, read-out: IZ; summary of the method: as §3
[12] = tested on: Fusarium verticillioides; assay: Antifungal activity against Fusarium moniliforme at 50 ug/mL incubated for 3 days by agar well diffusion method; type: functional; details: 72 h, read-out: IZ; summary of the method: as §3
[13] = Inhibition of sheep stomach parietal cells gastric H+/K+-ATPase activity assessed as reduction in inorganic phosphorus production by Fiske Subbarow's method; type: tissue-based, Ovis aries
Summary of the method: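 Inhibition of purified H+/K+-ATPase, with omeprazole as the reference. IC50 is the mean of triplicate runs.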

[14] = tested on: Aspergillus flavus; assay: Antifungal activity against Aspergillus flavus incubated for 48 to 72 hrs by agar microdilution method; type: functional; summary of the method: as §2
[15] = biological target: Urease (Canavalia ensiformis, UniProt P07374); assay: Inhibition of jack bean urease assessed as reduction in ammonia production incubated at 30 degC for 15 mins by indophenol method
Summary of the method: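 Inhibition of jack bean urease, with thiourea as the reference standard. IC50 values are the average of triplicate runs.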

[16] = tested on: Aspergillus niger; assay: Antifungal activity against Aspergillus niger at 50 ug/mL incubated for 3 days by agar well diffusion method; type: functional; details: 72 h, read-out: IZ; summary of the method: as §3
[17] = tested on: Fusarium oxysporum; assay: Antifungal activity against Fusarium oxysporum incubated for 48 to 72 hrs by agar microdilution method; type: functional; summary of the method: as §2
[18] = Antiglycation activity using bovine serum albumin incubated at 37 degC for 7 days by spectrofluorimetry; type: physicochemical
Summary of the method: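 Glycation of bovine serum albumin, with rutin as the reference standard. IC50 values are averages of triplicate runs.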

[19] = tested on: Klebsiella pneumoniae; assay: Antibacterial activity against Klebsiella pneumoniae at 50 ug/mL incubated for 24 hrs by agar well diffusion method; type: functional; details: read-out: IZ; summary of the method: as §1

Sequence of Urease (P07374 whole entry): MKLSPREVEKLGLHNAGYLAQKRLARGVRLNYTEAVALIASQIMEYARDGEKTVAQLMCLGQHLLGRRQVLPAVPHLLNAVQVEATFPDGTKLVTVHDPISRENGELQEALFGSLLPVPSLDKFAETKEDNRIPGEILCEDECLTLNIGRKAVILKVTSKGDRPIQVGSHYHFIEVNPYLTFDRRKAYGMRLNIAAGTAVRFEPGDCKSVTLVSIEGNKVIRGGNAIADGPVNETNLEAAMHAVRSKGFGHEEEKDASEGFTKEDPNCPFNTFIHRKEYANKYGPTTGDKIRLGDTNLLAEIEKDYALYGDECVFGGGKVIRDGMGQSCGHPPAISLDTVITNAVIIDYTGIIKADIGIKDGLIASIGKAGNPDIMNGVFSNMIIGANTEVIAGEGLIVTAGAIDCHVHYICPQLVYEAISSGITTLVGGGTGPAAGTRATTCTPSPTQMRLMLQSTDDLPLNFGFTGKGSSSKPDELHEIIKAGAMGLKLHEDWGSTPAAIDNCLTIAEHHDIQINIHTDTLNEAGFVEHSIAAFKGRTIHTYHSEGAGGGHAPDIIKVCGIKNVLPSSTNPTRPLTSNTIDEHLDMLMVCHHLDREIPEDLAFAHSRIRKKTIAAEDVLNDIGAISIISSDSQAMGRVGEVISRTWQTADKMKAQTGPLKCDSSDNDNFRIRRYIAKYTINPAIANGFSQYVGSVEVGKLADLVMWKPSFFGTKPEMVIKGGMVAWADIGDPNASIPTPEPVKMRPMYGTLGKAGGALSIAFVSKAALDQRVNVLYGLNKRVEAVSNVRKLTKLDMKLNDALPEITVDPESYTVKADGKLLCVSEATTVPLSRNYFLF

Row | Compound | zone of inhibition at 50 µg/mL [1] | zone of inhibition at 50 µg/mL [2] | zone of inhibition at 50 µg/mL [3] | MIC [4] | MIC [5] | MIC [6] | MIC [7] | MIC [8] | zone of inhibition at 50 µg/mL [9] | MIC [10] | zone of inhibition at 50 µg/mL [11] | zone of inhibition at 50 µg/mL [12] | IC50 ([13]; read-out: IC50) | MIC [14] | IC50 [15] | zone of inhibition at 50 µg/mL [16] | MIC [17] | IC50 [18] | zone of inhibition at 50 µg/mL [19] | IC50 [13]
1 | CN[C@@H]1[C@H](O[C@H]2[C@H](O[C@H]3[C@H](O)[C@@H](O)[C@H](N=C(N)N)[C@@H](O)[C@@H]3N=C(N)N)O[C@@H](C)[C@]2(O)C=O)O[C@@H](CO)[C@H](O)[C@H]1O [STREPTOMYCIN] | 13 mm | 11 mm | 14 mm | 21 µg/mL (≈ 36.1 µM) | 20 µg/mL (≈ 34.4 µM) | 18 µg | 22 µg/mL (≈ 37.8 µM) |  |  |  |  |  |  |  |  |  |  |  |  | 
2 | CC(C)[C@H](NC(=O)CNC(=S)Nc1ccccc1F)C(=O)NCC(=O)N[C@H](C(=O)N1CCC[C@H]1C(=O)N1CCN(c2nsc3ccccc23)CC1)C(C)C ({Thiocarbamoyl(N-2-FPh)}-GVGVP-X1) | 27 mm | 24 mm | 27 mm | 15.5 µg/mL (≈ 19.8 µM) | 16 µg/mL (≈ 20.5 µM) |  | 14.2 µg/mL (≈ 18.2 µM) | 13 µg/mL (≈ 16.6 µM) | 30 mm | 15.2 µg/mL (≈ 19.5 µM) | 29 mm | 31 mm | 92 µM | 16.5 µg/mL (≈ 21.1 µM) | 40 µM | 30 mm | 15.2 µg/mL (≈ 19.5 µM) | 50 µM |  | 
3 | CC(C)[C@H](NC(=O)CNC(=O)Nc1ccc(F)cc1)C(=O)NCC(=O)N[C@H](C(=O)N1CCC[C@H]1C(=O)N1CCN(c2nsc3ccccc23)CC1)C(C)C ({NH(4-F-phenyl)-CO}-GVGVP-X1) | 29 mm | 27 mm | 30 mm | 13.2 µg/mL (≈ 17.3 µM) | 11.2 µg/mL (≈ 14.7 µM) | 10.5 µg | 12.8 µg/mL (≈ 16.6 µM) | 13.5 µg/mL (≈ 17.6 µM) | 30 mm | 11.8 µg/mL (≈ 15.3 µM) | 32 mm | 34 mm | 78 µM | 14.5 µg/mL (≈ 18.9 µM) | 39 µM | 33 mm | 14.5 µg/mL (≈ 18.9 µM) | 40 µM |  | 
4 | CC(C)[C@H](NC(=O)CNC(=O)OC(C)(C)C)C(=O)NCC(=O)N[C@H](C(=O)N1CCC[C@H]1C(=O)N1CCN(c2nsc3ccccc23)CC1)C(C)C (Boc-GVGVP-X1) | 5 mm | 4 mm | 6 mm |  |  |  |  |  | 6 mm |  | 4 mm | 5 mm |  |  | 295 µM | 5 mm |  | 250 µM | 40.3 mm | Not Active
5 | CC(C)[C@H](NC(=O)CNC(=O)[C@H](Cc1ccccc1)NC(=O)CNC(=O)Nc1ccc(F)cc1)C(=O)N1CCC[C@H]1C(=O)N1CCN(c2nsc3ccccc23)CC1 ({NH(4-F-phenyl)-CO}-GFGVP-X1) | 32 mm | 31 mm | 33 mm | 11.2 µg/mL (≈ 13.8 µM) | 9.25 µg/mL (≈ 11.4 µM) | 8.75 µg | 11 µg/mL (≈ 13.5 µM) | 11 µg/mL (≈ 13.5 µM) | 32 mm | 10.5 µg/mL (≈ 12.9 µM) | 31 mm | 31 mm | 80 µM | 11 µg/mL (≈ 13.5 µM) | 35 µM | 30 mm | 12.2 µg/mL (≈ 15 µM) | 44 µM |  | 
